# NR2E3 ag-1: agonists of human NR2E3 nuclear receptor | Q9Y5X4 | CHO-S Gal4-NCOR/VP16-NR2E3 two-hybrid, luciferase | inhibition of corepressor binding, % at 3.98 µM | actives 0.35% (n = 360,000) | AID 602229;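 active = inhibition above the mean of all tested compounds plus 3 SD, cut at about 70% in these data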;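 note: 0% = DMSO with NR2E3 transfected cells and 100% = cells lacking NR2E3 construct; higher means lower luciferase signal from less NR2E3 corepressor binding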
# Target sequence (Q9Y5X4 whole entry, looked up, the tested form may be a part): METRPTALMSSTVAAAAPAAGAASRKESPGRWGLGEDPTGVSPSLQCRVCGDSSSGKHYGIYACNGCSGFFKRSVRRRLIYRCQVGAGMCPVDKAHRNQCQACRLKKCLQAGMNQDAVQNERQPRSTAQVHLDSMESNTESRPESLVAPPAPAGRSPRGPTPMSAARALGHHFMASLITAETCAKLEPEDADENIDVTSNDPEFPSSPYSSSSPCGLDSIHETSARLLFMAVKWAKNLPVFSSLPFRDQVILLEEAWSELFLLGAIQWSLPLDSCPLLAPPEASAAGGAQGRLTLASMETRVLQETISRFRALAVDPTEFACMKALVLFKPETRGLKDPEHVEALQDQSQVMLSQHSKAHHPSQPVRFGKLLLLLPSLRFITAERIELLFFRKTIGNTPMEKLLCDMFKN
# NadD block: NadD (S. aureus) enzyme inhibition; purified NadD enzyme, colorimetric absorbance read-out; actives 0.78% (n = 360,000); inhibition, % at 20 µM; in the data active = inhibition above about 26%
# MsrA act: bovine methionine sulfoxide reductase A activation. purified bovine MsrA, absorbance read-out. activation, % at 10.6 µM. actives 0.3% (n = 360,000). AID 602163; in the data active = activation above about 7.5%;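 note: 0% = vehicle and 100% = reference activator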
# GalR3 antag: blocks the human galanin receptor 3; O60755; HEK293 GalR3-CNG cAMP membrane potential fluorescence; galR3 body fused to GalR1 C-terminus; inhibition, % at 3 µM; actives 0.44% (n = 360,000);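 active = inhibition above the screen-wide average plus 3 SD, cut at about 13% in these data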;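 note: forskolin and galanin both at EC90 stimulate the cells; cAMP rise reported by CNG channel membrane potential dye signal; 0% = forskolin plus galanin with DMSO and 100% = forskolin alone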
# Target sequence (O60755 1-299 limits assumed): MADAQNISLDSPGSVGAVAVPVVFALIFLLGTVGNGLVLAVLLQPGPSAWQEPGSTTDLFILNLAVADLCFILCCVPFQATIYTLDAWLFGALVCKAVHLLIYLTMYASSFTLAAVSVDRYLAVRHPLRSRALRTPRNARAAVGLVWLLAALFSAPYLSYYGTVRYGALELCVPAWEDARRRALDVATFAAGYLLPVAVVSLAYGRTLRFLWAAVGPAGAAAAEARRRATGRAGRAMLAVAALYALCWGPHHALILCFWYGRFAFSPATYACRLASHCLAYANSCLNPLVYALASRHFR
# NR2E3 ag-2: agonists of human nuclear receptor NR2E3. actives 0.12% (n = 320,000). GST-NR2E3/biotin-RetCOR TR-FRET, 1536-well. Q9Y5X4. inhibition of corepressor binding, % at 4.78 µM;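 active = percent inhibition above the cutoff of mean plus 3 SD of all tested compounds, set per screening campaign, cut at about 20% in these data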;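 note: 0% = DMSO wells and 100% = biotin wells as full block of FRET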
#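 Material – GST-tagged NR2E3 plus biotinylated RetCOR corepressor · Quantity – NR2E3 fusion 1.35 nM · Times – 5 h incubation at 4 °C · Medium – pH 7.5 Tris-based buffer · Technique – TR-FRET, Eu(K)-anti-GST donor, streptavidin-D2 acceptor, ex 340, em 617/671 nm · Benchmarks – high control biotin, low control 0.6% DMSO · Format – 1536-well plates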
# MsrA inh: inhibitors of bovine MsrA; inhibition, % at 15.5 µM; actives 0.75% (n = 360,000); purified bovine MsrA, absorbance read-out;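 note: 0% = vehicle wells with enzyme and 100% = reference inhibitor wells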
# MsrA inh confirm: bovine MsrA inhibition, confirmed. purified bovine MsrA, absorbance read-out. actives 41% (n = 2,300). inhibition, % at 15.5 µM. shares compounds with MsrA inh;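 note: coupled to thioredoxin reductase with NADPH and selenocystamine and DMSO as substrate; 0% = vehicle only and 100% = full effect of reference inhibitor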
# The depositor's hits bear a star; nt = no result shown. Shown are actives, neighbours in structure and some others; about 2.5% of the full set was active somewhere. Cut-off read from the data, not from the text of the source, unless noted: active = inhibition above about 4.5%; inactive = the rest.
SMILES,NR2E3 ag-1,NadD block,MsrA act,GalR3 antag,NR2E3 ag-2,MsrA inh,MsrA inh confirm
O=C(c1cnn(-c2ccccc2)c1)c1cc(Br)ccc1O,10.6,2.6,-1.8,-6.2,3.9,0.7,nt
CCOC(=O)c1ccc(NC(=S)NN)cc1,-32.9,-15.4,-10.5,6.8,-1.3,1.3,nt
CN1CCN(CC(=O)Nc2cc(N3CCOCC3)ccc2[N+](=O)[O-])CC1,2.3,-3.9,-3.1,-4.7,-1.2,4.8*,0.1
OCCCN=c1cc(-c2ccccc2)oc2ccc(Cl)cc12,-142.7,-8.9,-4.2,1.8,1.4,4.8*,4.4
CCOc1cc(/C=N/NC(=O)N/N=C/c2ccc(O)c(OCC)c2)ccc1O,nt,nt,nt,6.8,-2.1,5.5*,4.2
COc1cccc(C2C(C(C)=O)=C(O)C(=O)N2Cc2ccco2)c1 (stereo not given),3.6,4.7,-0.6,-7.0,4.6,3.4,nt
N#Cc1cccc(NC(=O)CCn2ccnc2)c1,-7.0,-3.2,-3.6,-3.8,2.7,0.4,nt
O=C(NCc1ccccc1)c1ccc(Br)o1,5.4,-4.6,-5.0,-0.8,1.4,-0.1,nt
COc1ccc(CNC(=S)N/N=C(/C)c2ccccc2)cc1,-75.9,2.2,0.9,-5.6,2.7,-0.1,nt
CN(C)CCCN(C(=O)COc1ccc(Cl)cc1)c1nc2ccc(F)cc2s1,1.8,-7.1,-7.2,-4.3,2.1,-0.2,nt
CCn1cc(/C=C(\NC(=O)c2ccccc2)C(=O)NCCCN2CCOCC2)c2ccccc21,-29.5,2.1,-3.2,-6.7,-2.4,4.7*,4.2
CN(C)S(=O)(=O)c1ccc(Cl)c(NC(=O)COC(=O)CNC(=O)c2ccco2)c1,16.0,2.5,-10.0,-4.9,6.3,0.9,nt
O=C1c2cccc3c([N+](=O)[O-])ccc(c23)C(=O)N1c1ccccn1,4.7,-0.5,-7.5,-6.0,-2.3,9.2*,6.0*
COc1cc(OC)cc(C2=Cc3ccc(OC)cc3C(CC(C)=O)N2c2ccc(-c3cncnc3)cc2)c1 (stereo not given),-18.9,0.3,-6.1,-5.7,nt,3.9,nt
COc1ccc(/C=N/NC(=O)c2[nH]c(C)c(C(=O)N/N=C/c3ccc(OC)cc3)c2C)cc1,-26.8,16.8,-3.5,8.5,-4.6,4.9*,5.5*
NC1=NC(=O)/C(=C/c2cccs2)S1,-3.0,1.7,-4.3,-5.0,-0.5,6.2*,4.4
COc1cccc(C2C(C(=O)c3ccco3)=C(O)C(=O)N2CCCN2CCOCC2)c1OC (stereo not given),1.2,-2.5,-6.1,-5.0,nt,4.7*,-0.2
CCOC(=O)/C(=N\Nc1ccccc1Cl)N1CC(C)OC(C)C1 (stereo not given),0.0,-0.2,-2.2,-5.0,0.4,-0.1,nt
Cc1ccc(C(=O)C2=C(O)C(=O)N(CCCN3CCOCC3)C23C(=O)N(C)c2ccccc23)o1 (stereo not given),5.4,-2.6,-0.5,-4.6,7.9,10.2*,6.2*
COc1ccc(/C=C/C(=O)Nc2ccccc2C(=O)O)cc1OC,33.5,-3.5,-10.8,-4.0,-1.5,5.2*,5.4*
Cc1csc(Nc2nc(N)c(C(=O)Nc3ccccc3)o2)n1,-18.4,-3.9,-4.2,-8.4,-0.1,5.7*,5.0*
COc1ccc(C2=NN(C(=O)c3cccc([N+](=O)[O-])c3)C(c3cccc([N+](=O)[O-])c3)C2)cc1 (stereo not given),-12.3,1.8,0.8,-7.0,2.5,0.7,nt
CC(=O)NCc1ccc(S(=O)(=O)N/N=C/c2ccc(N(C)C)cc2)cc1,7.6,0.0,-3.9,-4.4,-2.8,5.6*,3.4
COc1cccc(/C(C)=N/Nc2ccc(S(=O)(=O)N3CCCCC3)cn2)c1,-7.2,-4.1,-6.6,-5.3,2.5,4.8*,3.4
CN(C(=O)c1cn2ccccc2n1)c1c(N)n(Cc2ccccc2)c(=O)[nH]c1=O,-1.8,-1.0,-4.4,-3.4,0.8,-0.7,nt
SMILES,NR2E3 ag-1,NadD block,MsrA act,GalR3 antag,NR2E3 ag-2,MsrA inh,MsrA inh confirm
CC1CN(C(=O)/C=C/c2ccc3c(c2)OCO3)CC(C)O1 (stereo not given),-16.5,-1.4,-13.2,-2.5,0.2,6.0*,1.1
CCc1cccc2c(C(=O)COC(=O)c3ccc([N+](=O)[O-])s3)c[nH]c12,6.8,-6.4,-0.2,-2.7,-3.5,1.5,nt
COc1ccc2c(c1)c(=O)oc1cc(OCC(=O)N3CCC(C)CC3)ccc12,-17.2,17.3,-5.6,nt,-1.4,nt,nt
CC(C)Cn1c(N)c(C(=O)COC(=O)c2ccc3c(c2)OCCO3)c(=O)n(C)c1=O,18.2,-3.8,-1.0,-3.8,1.5,-1.0,nt
O=C1N=C(N2CCOCC2)S/C1=C/c1cccs1,-3.1,-4.0,-16.1,-2.6,1.3,5.4*,5.4*
N#Cc1c(SCc2ccccc2)nc(N2CCOCC2)c2c1CCCC2,-33.5,2.4,-2.8,-0.6,-1.0,14.0*,10.2*
COC(=O)Cn1c(=NC(=O)c2nc3ccccc3s2)sc2cc(S(N)(=O)=O)ccc21,-13.6,13.6,1.6,-9.1,1.5,0.3,nt
COc1ccccc1/C=C/C=N/NC(=O)c1cccs1,-108.4,0.4,-3.6,-3.6,-2.4,5.8*,6.7*
COc1ccc(C(=O)/C(C)=N/O)cc1OC,-9.3,-4.9,-7.4,-4.2,2.5,0.2,nt
CCCCNC(=S)N(C)/N=C/c1ccc(OCC(=O)Nc2ccc(OC)cc2)c(OC)c1,-1.1,-2.7,-10.8,-0.8,3.0,6.5*,2.8
Cc1cc[n+](-c2[nH]c(=O)sc2/C=N/N=C(\[O-])c2ccncc2)cc1,-8.0,2.7,-5.7,-8.9,0.0,12.6*,4.2
O=C(Cn1nc(-c2ccccc2)c2ccccc2c1=O)Nc1ccc(F)cc1,-7.4,-6.2,-3.7,0.3,-2.6,-1.0,nt
N#Cc1ccc(CSc2nnc(NC(=O)c3ccc(=O)[nH]c3)s2)cc1,-2.9,-2.5,-1.6,0.8,-0.2,6.0*,1.8
Cc1c(C(=O)N/N=C/c2cccnc2)sc(N)c1C#N,-0.2,1.8,-3.2,-9.6,nt,4.7*,3.2
Cc1noc(C)c1S(=O)(=O)Nc1ccc2c(c1)C(=O)N([C@H](C)CO)C[C@H](C)[C@H](CN(C)C(=O)NC(C)C)OCCCC[C@@H](C)O2,-1.0,-1.3,1.2,4.1,nt,0.6,nt
O=C1CS/C(=N/N=C/c2cccs2)N1,-4.9,-3.3,-6.4,-0.1,-1.3,6.4*,4.4
O=C(NNC(=O)c1ccc2ccccc2n1)c1ccc(O)cc1,-8.5,0.5,-3.5,-1.1,6.1,0.4,nt
COc1cc(C(=O)C(=O)c2ccc(O)c(OC)c2)ccc1O,-84.1,0.2,-4.2,-4.0,2.3,6.4*,4.2
Nc1nc2ccccc2n1/N=C/c1ccc2c(c1)OCO2,-104.0,-1.6,-7.8,-3.7,0.1,19.4*,13.7*
O=C(NC1=C(NC2CCS(=O)(=O)C2)C(=O)c2ccccc2C1=O)c1ccccc1 (stereo not given),-24.0,3.9,-0.7,-9.0,-3.1,5.0*,0.6
CC1(C)CC(=O)c2cc(OCC(=O)NCCCN3CCN(c4ccc(F)cc4)CC3)ccc2O1,3.8,-6.0,-0.8,-6.6,1.3,-1.6,nt
C=CCN1N=C(/C=C/c2ccc(OC)cc2)CCC1=O,-43.3,-7.7,-2.4,-10.9,-0.7,7.8*,4.6*
C=CCOC(=O)/C(=C\c1cccc2ccccc12)NC(=O)c1ccccc1,-115.1,-9.3,-3.3,-2.6,2.8,0.4,nt
